# Reference: ChEMBL document CHEMBL3808334, “Synthesis and in vitro evaluation of novel triazine analogues as anticancer agents and their interaction studies with bovine serum albumin” (Eur J Med Chem, 2016)
# Assays:
# Format in all cases: functional
# [1] = Growth inhibition of human SNB75 cells assessed as cell growth at 10^-5 M incubated for 48 hrs by sulforhodamine B assay; conditions: SNB-75, 48 h, read-out: Activity
# [2] = Growth inhibition of human HCT15 cells assessed as cell growth at 10^-7 M incubated for 48 hrs by sulforhodamine B assay; conditions: HCT-15, 48 h, read-out: Activity
# How it was run: (§1)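 Cells seeded at 5,000–40,000/well according to doubling time and preincubated 24 h at 37 °C, 5% CO2. Time-zero plates were TCA-fixed. DMSO concentrate was diluted in medium with 50 µg/ml gentamicin to give five concentrations (10-fold or ½ log steps), then exposed 48 h. Cells were TCA-fixed, stained with 0.4% SRB and read at 515 nm. Percent growth was taken against time-zero and control; GI50, TGI and LC50 derived.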
# [3] = Growth inhibition of human Caki1 cells incubated for 48 hrs by sulforhodamine B assay; conditions: CAKI-1, 48 h; for CC50: read-out: pLC50 (the source's name) (converted); how it was run: as §1
# MDA-MB-468 [4] = assay: Growth inhibition of human MDA-MB-468 cells assessed as cell growth at 10^-5 M incubated for 48 hrs by sulforhodamine B assay; conditions: MDA-MB-468, 48 h, read-out: Activity
# [5] = Growth inhibition of human SKOV3 cells assessed as cell growth at 10^-5 M incubated for 48 hrs by sulforhodamine B assay; conditions: SK-OV-3, 48 h, read-out: Activity
# [6] = Growth inhibition of human ovarian cancer cells incubated for 48 hrs by sulforhodamine B assay; conditions: Cancer cell lines; for CC50: read-out: LC50 (the source's name)
# [7] = Growth inhibition of human Caki1 cells assessed as cell growth at 10^-5 M incubated for 48 hrs by sulforhodamine B assay; conditions: CAKI-1, 48 h, read-out: Activity; how it was run: as §1
# [8] = Growth inhibition of human HOP62 cells assessed as cell growth at 10^-5 M incubated for 48 hrs by sulforhodamine B assay; conditions: HOP-62, 48 h, read-out: Activity
# KM12 [9] = assay: Growth inhibition of human KM12 cells assessed as cell growth at 10^-7 M incubated for 48 hrs by sulforhodamine B assay; conditions: KM12, 48 h, read-out: Activity
# [10] = Growth inhibition of human Hs 578T cells assessed as cell growth at 10^-7 M incubated for 48 hrs by sulforhodamine B assay; conditions: read-out: Activity
# 786-0 = assay: Growth inhibition of human 786-0 cells assessed as cell growth at 10 uM incubated for 48 hrs by sulforhodamine B assay; conditions: 786-0, 48 h, read-out: Activity
# How it was run: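 One-dose screen at 10 µM final. Cells are plated at 5,000–40,000 per well according to doubling time and preincubated 24 h at 37 °C, 5% CO₂. Compound (DMSO stock diluted in medium with 50 µg/ml gentamicin) is then added for 48 h. Growth percent is read by sulforhodamine B staining, absorbance at 515 nm.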
# NCI-H522 = assay: Growth inhibition of human NCI-H522 cells incubated for 48 hrs by sulforhodamine B assay; conditions: NCI-H522, 48 h
# How it was run: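 Cells were plated at 5,000–40,000 per well according to doubling time and preincubated 24 h at 37 °C in 5% CO2; time-zero plates were then TCA-fixed. Five concentrations (10-fold or ½-log dilutions, DMSO stock) were incubated 48 h. Cells were TCA-fixed, stained with 0.4% SRB and read at 515 nm. GI50 was taken where [(Ti−Tz)/(C−Tz)]×100 = 50.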
# MDA-MB-468 [11] = assay: Growth inhibition of human MDA-MB-468 cells assessed as cell growth at 10^-8 M incubated for 48 hrs by sulforhodamine B assay; conditions: MDA-MB-468, 48 h, read-out: Activity
# [12] = Growth inhibition of human SF268 cells assessed as cell growth at 10^-6 M incubated for 48 hrs by sulforhodamine B assay; conditions: SF-268, 48 h, read-out: Activity
# [13] = Growth inhibition of human RXF393 cells assessed as cell growth at 10^-8 M incubated for 48 hrs by sulforhodamine B assay; conditions: RXF 393, 48 h, read-out: Activity
# SN12C = assay: Growth inhibition of human SN12C cells assessed as cell growth at 10^-5 M incubated for 48 hrs by sulforhodamine B assay; conditions: read-out: Activity
# [14] = Growth inhibition of human HCC2998 cells assessed as cell growth at 10^-8 M incubated for 48 hrs by sulforhodamine B assay; conditions: HCC 2998, 48 h, read-out: Activity; how it was run: as §1
# MDA-MB-231 = assay: Growth inhibition of human MDA-MB-231 cells assessed as cell growth at 10^-8 M incubated for 48 hrs by sulforhodamine B assay; conditions: MDA-MB-231, 48 h, read-out: Activity
# [15] = Growth inhibition of human TK10 cells assessed as cell growth at 10^-7 M incubated for 48 hrs by sulforhodamine B assay; conditions: TK-10, 48 h, read-out: Activity
# [16] = Growth inhibition of human RXF393 cells assessed as cell growth at 10^-6 M incubated for 48 hrs by sulforhodamine B assay; conditions: RXF 393, 48 h, read-out: Activity
# NCI-H226 = assay: Growth inhibition of human NCI-H226 cells assessed as cell growth at 10^-6 M incubated for 48 hrs by sulforhodamine B assay; conditions: NCI-H226, 48 h, read-out: Activity
# [17] = Growth inhibition of human SNB75 cells assessed as cell growth at 10 uM incubated for 48 hrs by sulforhodamine B assay; conditions: SNB-75, 48 h, read-out: Activity
# [18] = Growth inhibition of human OVCAR4 cells assessed as cell growth at 10^-4 M incubated for 48 hrs by sulforhodamine B assay; conditions: OVCAR-4, 48 h, read-out: Activity
# SK-MEL-5 = assay: Growth inhibition of human SK-MEL-5 cells assessed as cell growth at 10 uM incubated for 48 hrs by sulforhodamine B assay; conditions: SK-MEL-5, 48 h, read-out: Activity
# [19] = Growth inhibition of human OVCAR3 cells assessed as cell growth at 10^-7 M incubated for 48 hrs by sulforhodamine B assay; conditions: OVCAR-3, 48 h, read-out: Activity
# [20] = Growth inhibition of human HOP92 cells assessed as cell growth at 10^-8 M incubated for 48 hrs by sulforhodamine B assay; conditions: HOP-92, 48 h, read-out: Activity
# KM12 [21] = assay: Growth inhibition of human KM12 cells assessed as cell growth at 10^-4 M incubated for 48 hrs by sulforhodamine B assay; conditions: KM12, 48 h, read-out: Activity
# [22] = Growth inhibition of human MOLT4 cells assessed as cell growth at 10^-8 M incubated for 48 hrs by sulforhodamine B assay; conditions: MOLT-4, 48 h, read-out: Activity
# [23] = Growth inhibition of human OVCAR4 cells assessed as cell growth at 10^-7 M incubated for 48 hrs by sulforhodamine B assay; conditions: OVCAR-4, 48 h, read-out: Activity
# [24] = Growth inhibition of human RPMI8226 cells assessed as cell growth at 10^-4 M incubated for 48 hrs by sulforhodamine B assay; conditions: RPMI-8226, 48 h, read-out: Activity
# [25] = read-out: LC50 (the source's name)
# [26] = read-out: pLC50 (the source's name) (converted)
structure (smiles),measurement,setting,value
Fc1ccc(-c2nc(Nc3ccc(-c4nc5ccccc5[nH]4)cc3)nc(N3CCOCC3)n2)cc1,growth at 10 µM,[1],1%
same,growth at 0.1 µM,[2],98%
same,LC50,[3],> 100 µM
same,GI50,[3]; read-out: GI50,1.98 µM
same,TGI,[3]; read-out: TGI,5.02 µM
same,GI50,[3]; read-out: pGI50 (converted),2 µM
same,CC50,[3],> 100 µM
same,TGI,[3]; read-out: pTGI (converted),5.01 µM
same,growth at 10 µM,MDA-MB-468 [4],-14%
same,growth at 10 µM,[5],-35%
same,GI50,[6],2.74 µM
same,TGI,[6],11.5 µM
same,CC50,[6],> 100 µM
same,growth at 10 µM,[7],-37%
same,growth at 10 µM,[8],-34%
same,growth at 0.1 µM,KM12 [9],98%
same,growth at 0.1 µM,[10],93%
same,growth at 10 µM,786-0,-60%
same,GI50,NCI-H522; read-out: GI50,2.36 µM
same,CC50,NCI-H522; [25],> 100 µM
same,TGI,NCI-H522; read-out: TGI,5.85 µM
same,GI50,NCI-H522; read-out: pGI50 (converted),2.34 µM
same,CC50,NCI-H522; [26],> 100 µM
same,TGI,NCI-H522; read-out: pTGI (converted),5.89 µM
same,growth at 0.01 µM,MDA-MB-468 [11],97%
same,growth at 1 µM,[12],89%
same,growth at 0.01 µM,[13],102%
same,growth at 10 µM,SN12C,12%
same,growth at 0.01 µM,[14],99%
same,growth at 0.01 µM,MDA-MB-231,92%
same,growth at 0.1 µM,[15],88%
same,growth at 1 µM,[16],24%
same,growth at 1 µM,NCI-H226,113%
same,growth at 10 µM,[17],-19.2%
same,growth at 100 µM,[18],-23%
same,growth at 10 µM,SK-MEL-5,-90.7%
same,growth at 0.1 µM,[19],100%
same,growth at 0.01 µM,[20],96%
same,growth at 100 µM,KM12 [21],-37%
same,growth at 0.01 µM,[22],98%
same,growth at 0.1 µM,[23],104%
same,growth at 100 µM,[24],-14%
Clc1ccc(-c2nc(Nc3ccc(-c4nc5ccccc5[nH]4)cc3)nc(N3CCOCC3)n2)cc1,growth at 10 µM,[1],-91%
same,growth at 0.1 µM,[2],91%
same,LC50,[3],5.23 µM
same,GI50,[3]; read-out: GI50,1.41 µM
same,TGI,[3]; read-out: TGI,2.72 µM
same,GI50,[3]; read-out: pGI50 (converted),1.41 µM
same,CC50,[3],5.25 µM
same,TGI,[3]; read-out: pTGI (converted),2.69 µM
same,growth at 10 µM,MDA-MB-468 [4],-71%
same,growth at 10 µM,[5],-96%
same,GI50,[6],0.92 µM
same,TGI,[6],2.3 µM
same,CC50,[6],5.2 µM
same,growth at 10 µM,[7],-99%
same,growth at 10 µM,[8],-77%
same,growth at 0.1 µM,KM12 [9],97%
same,growth at 0.1 µM,[10],87%
same,growth at 10 µM,786-0,-94.5%
same,GI50,NCI-H522; read-out: GI50,1.5 µM
same,TGI,NCI-H522; read-out: TGI,3.19 µM
same,GI50,NCI-H522; read-out: pGI50 (converted),1.51 µM
same,TGI,NCI-H522; read-out: pTGI (converted),3.16 µM
same,growth at 0.01 µM,MDA-MB-468 [11],99%
same,growth at 1 µM,[12],3%
same,growth at 0.01 µM,[13],100%
same,growth at 10 µM,SN12C,-77%
same,growth at 0.01 µM,[14],94%
same,growth at 0.01 µM,MDA-MB-231,93%
same,growth at 0.1 µM,[15],92%
same,growth at 1 µM,[16],-56%
same,growth at 1 µM,NCI-H226,100%
same,growth at 10 µM,[17],-92.6%
same,growth at 100 µM,[18],-51%
same,growth at 10 µM,SK-MEL-5,-97.6%
same,growth at 0.1 µM,[19],97%
same,growth at 0.01 µM,[20],90%
same,growth at 100 µM,KM12 [21],-67%
same,growth at 0.01 µM,[22],98%
same,growth at 0.1 µM,[23],98%
same,growth at 100 µM,[24],-27%
c1ccc2[nH]c(-c3ccc(Nc4nc(N5CCCCC5)nc(N5CCOCC5)n4)cc3)nc2c1,growth at 10 µM,[1],10%
same,growth at 0.1 µM,[2],92%
same,GI50,[3]; read-out: GI50,1.81 µM
same,TGI,[3]; read-out: TGI,4.08 µM
same,GI50,[3]; read-out: pGI50 (converted),1.82 µM
same,TGI,[3]; read-out: pTGI (converted),4.07 µM
same,growth at 10 µM,MDA-MB-468 [4],-24%
same,growth at 10 µM,[5],-37%
same,GI50,[6],3.46 µM
same,TGI,[6],22.6 µM
same,CC50,[6],26.9 µM
same,growth at 10 µM,[7],-55%
same,growth at 10 µM,[8],-52%
same,growth at 0.1 µM,KM12 [9],103%
same,growth at 0.1 µM,[10],94%
same,growth at 10 µM,786-0,-57.3%
same,GI50,NCI-H522; read-out: GI50,2.36 µM
same,CC50,NCI-H522; [25],> 100 µM
same,TGI,NCI-H522; read-out: TGI,6.22 µM
same,GI50,NCI-H522; read-out: pGI50 (converted),2.34 µM
same,CC50,NCI-H522; [26],> 100 µM
same,TGI,NCI-H522; read-out: pTGI (converted),6.17 µM
same,growth at 0.01 µM,MDA-MB-468 [11],104%
same,growth at 1 µM,[12],96%
same,growth at 0.01 µM,[13],96%
same,growth at 10 µM,SN12C,32%
same,growth at 0.01 µM,[14],98%
same,growth at 0.01 µM,MDA-MB-231,99%
same,growth at 0.1 µM,[15],93%
same,growth at 1 µM,[16],46%
same,growth at 1 µM,NCI-H226,89%
same,growth at 10 µM,[17],-0.68%
same,growth at 100 µM,[18],-32%
same,growth at 10 µM,SK-MEL-5,-90.8%
same,growth at 0.1 µM,[19],104%
same,growth at 0.01 µM,[20],92%
same,growth at 100 µM,KM12 [21],-40%
same,growth at 0.01 µM,[22],99%
same,growth at 0.1 µM,[23],97%
same,growth at 100 µM,[24],-24%
